This passage reports cytotoxicity results from ChEMBL document CHEMBL4513216, “Probing the Open Global Health Chemical Diversity Library for Multistage-Active Starting Points for Next-Generation Antimalarials” (ACS Infect Dis, 2020).

Molecules are shown by their SMILES.

A short description of this data set: Toxicity liver stage against HepG2, at 10uM. Type of data set: cell-based. The arrangement: test concentration 10 uM, cell line HepG2-A16-CD81EGFP. Particulars: human, HepG2-A16-CD81EGFP cells; read-out: INHIBITION
In short, it runs like this: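 Uninfected HepG2-A16-CD81EGFP cells, 3 × 10^3 per well, 1536-well, plated on prespotted compound at 10 μM final, parasite-free screening media added to match infected plates; puromycin 10 μM positive, DMSO 0.5% negative; run in parallel with 48 h PbLuc assay at 37 °C, 5% CO2; viability by CellTiter-Glo luminescence, normalized to controls.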

In the case of `Cc1ccccc1S(=O)(=O)N1CCCCC1c1ccn[nH]1` (stereo unspecified), the cytotoxicity at 10 µM amounted to 12.1%. In the case of `Cc1nc(CC(=O)NS(=O)(=O)c2cccc3cnccc23)cs1` it was 5.75%; in that of `Cc1nc(-c2cc(C(=O)NC(C)(C(=O)O)C(C)C)co2)cs1` (stereo unspecified), 1.84%. With `COc1ccc(OC)c(C(C)Nc2nc3c(C)nn(C)c3c(=O)n2C)c1` (stereo unspecified), the cytotoxicity at 10 µM was -15%. For the molecule `COCC(=O)NCCC(=O)N1CCN(S(=O)(=O)c2ccc(Br)cc2)CC1`, the cytotoxicity at 10 µM was -38.2%. In the case of `COCCN1CCC2(CCCN(C(=O)c3cncn3C)C2)CC1` it was -1.4%; in that of `Cc1cc(C)cc(CN2C[C@H]3COC[C@H](N4CCN(C)CC4)[C@H]3C2)c1`, -93.7%; in that of `Cc1cnn(CC2CN(Cc3nc(C)no3)CCO2)c1` (stereo unspecified), -18.5%. In the case of `COC[C@H](C)Nc1cc(C)c2ccc(SC)cc2n1` it was 0.466%; in that of `Cc1ncc(CNCC(=O)NC2CCCCC2)n1-c1ccccc1`, -4.75%. In the case of `CCN1CCN(C(=O)c2cc(-c3cccn3C)n[nH]2)[C@H]2CS(=O)(=O)C[C@H]21` it was -12.5%; in that of `NCc1cccc(NC(=O)CCN2CCOCC2)c1`, -0.509%; in that of `O=C(C1CCC1)N1CCC(=O)N(C2CC2)Cc2cc(F)ccc21`, -7.76%. In the case of `Cc1ccc(CC2COCCN(S(=O)(=O)c3ccccc3)C2)nc1` (stereo unspecified), the cytotoxicity at 10 µM was -4.48%. In the case of `Cc1cc(F)cc(S(=O)(=O)NC(=O)CCc2cncc(F)c2)c1` it was 7.78%; in that of `Cc1ccc(N2CCCC(NCc3cc(C)on3)C2)nn1` (stereo unspecified), -4.8%.

As for `O=C1NCCN(CC2CC2)C12CCN(Cc1ccco1)CC2`, the cytotoxicity at 10 µM is 2.55%.

With `N#Cc1cc(S(N)(=O)=O)ccc1NC1CCc2c(F)cccc21` (stereo unspecified), the cytotoxicity at 10 µM was -12.4%. In the case of `CN(C)c1ccc(C(=O)N2CCN(Cc3cscn3)CC2)cn1` it was -4.57%; in that of `O=C(NCC1CC1)Nc1cnc2cc(Cl)ccc2c1O`, -0.0788%. In the case of `CN1CCC2(CC1)CN(C)C(=O)C[C@@H]2C(F)(F)F` it was -144%; in that of `COc1cc(N2CC[C@@H]3O[C@@H](C(=O)NCCN(C)C)C[C@@H]32)ncn1`, 0.588%; in that of `N#CC1COCCN1C(=O)c1ccc2[nH]cnc2c1` (stereo unspecified), -2.87%. In the case of `Cc1cc(OC(F)F)c(C(=O)N2CCN(C3CC3)CC2)s1` it was 9.05%. `CC1(C(=O)N2CCC(n3cc(C4(O)CCCC4)nn3)CC2)CCCCC1`: the cytotoxicity at 10 µM is 0.68%. In the case of `O=C(O)CCn1ccc2cc(Br)ccc21` it was 10.7%; in that of `O=C(c1ccc[nH]1)N1CCn2cc(Cn3cncn3)nc2C1`, -2.65%. In the case of `O=C(CCc1nccs1)N1CCN(c2ccccn2)CC1` it was -19.7%. In the case of `Cc1c(C(=O)N2CCCC2c2cnn(C)c2)nnn1-c1ccccc1` (stereo unspecified) it was -11.4%. Regarding `O=C1CCC(C(=O)N2CCOC(Cc3cccc4ccccc34)C2)=NN1` (stereo unspecified), the cytotoxicity at 10 µM is -3.86%. For the molecule `Cc1ccc(CN2Cc3c(C(=O)N4CCCC4)nn(C)c3C2)s1`, the cytotoxicity at 10 µM is -0.704%. In the case of `CNC(=O)[C@H]1C[C@@H]2CN(C(=O)c3ccncc3)C[C@@H]2N1S(C)(=O)=O` it was -5.98%; in that of `CCc1nc(NCC2CCCN(C(=O)C3CC3)C2)c2cnn(C)c2n1` (stereo unspecified), 1.14%; in that of `Cc1ccc(CN2Cc3nnn(C)c3C(COCC3CC3)C2)s1` (stereo unspecified), 4.27%. As for `CCN(Cc1ccncc1)C1CCCN(Cc2ccc(F)cc2OC)C1` (stereo unspecified), the cytotoxicity at 10 µM was -3.73%. Regarding `Cc1cnc(CN(Cc2cccc(O)c2)CC2CC2)cn1`, the cytotoxicity at 10 µM is 16.7%. In the case of `CC(CCc1ccccc1)NC(=O)CN1CCOCC1` (stereo unspecified) it was 4.17%. As for `Cn1cnnc1CC1CCN(Cc2c(Cl)cncc2Cl)CC1`, the cytotoxicity at 10 µM is -9.42%. On to `O=C(Cc1cccc(F)c1)NCCNS(=O)(=O)C1CCCC1`, for which the cytotoxicity at 10 µM was found to be 3.61%. In the case of `c1cc(-c2ccc3c(c2)CCC32CCN(c3nncs3)CC2)co1` it was -2.07%; in that of `CCN(CC)c1ccc2ccc(C(=O)NC3CC3)cn12`, -2.6%; in that of `O=C(NC1CC1)c1cc(NC(=O)N2CCCC2)ccc1Cl`, 3.31%. In the case of `Cc1ccccc1C1(C(=O)N2CCCC(n3cncn3)C2)CC1` (stereo unspecified) it was -4.37%.

Consider `CC(C)CCNc1nc(C(=O)NC2CC2)cs1`, for which the cytotoxicity at 10 µM amounted to 0.461%. In the case of `COCCn1cc(NC(=O)NC(C)CCc2ccccc2)ccc1=O` (stereo unspecified) it was 3.4%; in that of `CC(C)(NCC(=O)NCC(F)(F)F)c1ccc2c(c1)OCCO2`, -8.23%; in that of `CC(C)C(NC(=O)Nc1ccc(F)cc1)C(=O)N(C)C` (stereo unspecified), -10.9%.

Regarding `O=C(CCn1cncn1)N1CCCC1c1noc(C2CC2)n1` (stereo unspecified), the cytotoxicity at 10 µM was -23.3%.

As for `Cc1cc(-n2c(C)cn(CN(C)C3CCS(=O)(=O)C3)c2=O)no1` (stereo unspecified), the cytotoxicity at 10 µM is -0.872%. In the case of `COc1ccc(CNCc2ccnc(N3CCOCC3)c2)c(OC)c1` it was -8.92%. In the case of `CNc1oc(COc2ccc3c(c2)OCO3)nc1C#N`, the cytotoxicity at 10 µM is -58.3%. In the case of `c1cnc(N2CCOCC3(CN(Cc4cc[nH]n4)CCO3)C2)nc1` (stereo unspecified) it was 10%; in that of `Cc1cc(NCc2nnc3n2CCCCC3)n2nc(C)c(C)c2n1`, 5.66%; in that of `O=C(Nc1nc(-c2ccccc2)ns1)N1CCC(CO)CC1`, 9.11%. In the case of `COc1cc(CNC(C)Cn2cccn2)cc(Cl)c1OC` (stereo unspecified) it was -1.14%; in that of `COc1ccc([C@@H]2CN(C(=O)c3cscn3)C[C@H]2C(=O)O)cc1`, -18.2%; in that of `O=C1COC2(CCN(C(=O)c3ccoc3)CC2)CN1Cc1ccccn1`, -1.11%. In the case of `O=C(NCCn1ccnc1)c1cc(Br)c[nH]1` it was -5.2%; in that of `c1ccc(Cc2noc(CN3CCCC3Cn3cccn3)n2)cc1` (stereo unspecified), -2.57%. For `O=C(c1ncc[nH]1)N1CCC(n2cc(-c3cccc(Cl)c3)nn2)CC1`, the cytotoxicity at 10 µM was 5.28%.

Regarding `Cc1oc(-c2ccccc2)nc1C(=O)NC1=NCCS1`, the cytotoxicity at 10 µM amounted to 1.85%. In the case of `COCCN1C(=O)[C@]2(CC[C@@H]3CN(S(=O)(=O)CC(C)C)C[C@@H]32)N=C1C` it was -69.3%; in that of `COc1ccccc1C(=O)N1CCCC1c1ncc2c(n1)CCNC2` (stereo unspecified), -12.3%; in that of `CC(C)(C)c1ncc(C(=O)NCCSc2ccccn2)c(O)n1`, -0.494%. In the case of `CC(C)CN(Cc1nc2c(cnn2C)c(=O)[nH]1)C(C)C` it was -9.96%; in that of `CCN1CC(COC(=O)c2ccc(N(C)C)cc2F)CC1=O` (stereo unspecified), 2.38%.

As to `CC(OCC1CC1)C(=O)N1CCCN(Cc2cnn(C)c2)CC1` (stereo unspecified), the cytotoxicity at 10 µM worked out at 2.55%. In the case of `O=C(O)C1(n2ccnc2)CCN(Cc2cc3ccccc3o2)CC1` it was -6.34%. In the case of `Cc1ccc(N2CCCC(NCc3cccc4c3OCO4)C2)nn1` (stereo unspecified) it was -16.4%; in that of `CC(=O)N1CCC(c2nc3ccc(-c4ccnn4C)cn3n2)CC1`, 6.84%.

Take `CN1C(=O)CC(C(=O)O)C12CCN(Cc1cc(Cl)ccc1F)CC2` (stereo unspecified): the cytotoxicity at 10 µM was 5.64%. In the case of `CN1N=C(C(=O)N2CCCCC2)S(=O)(=O)c2ccccc21` it was -183%; in that of `Cc1noc(C2(C)CCCN(C(=O)c3cccnc3)C2)n1` (stereo unspecified), -13.4%; in that of `Cc1cc(C)n(CC2CCCN2CC(=O)N(C)Cc2ccco2)n1` (stereo unspecified), -12.2%. In the case of `CC(C)CC(=O)N1CCC2(CC1)[C@@H]1CN(C(=O)N(C)C)C[C@@H]1C(=O)N2C` it was 4.85%; in that of `CC(=O)Nc1ccc(CN2CCCC(c3cc4ncccc4[nH]3)C2)cc1` (stereo unspecified), 0.99%.

In the case of `O=C1CCCN1CCc1nc(-c2ccsc2)no1`, the cytotoxicity at 10 µM is -1.22%. In the case of `Cc1ccc(C(=O)NCCCN(C)S(C)(=O)=O)cc1-n1cccc1` it was -8.71%. In the case of `CCc1nc(CN2CCCC(NCc3cnc(C)s3)C2)no1` (stereo unspecified) it was -9.26%; in that of `O=C(CNC1CCc2ncnn2C1)N(Cc1cccs1)C1CC1` (stereo unspecified), -3.09%; in that of `O=C(CC1CC1)N1CCC2(CC1)CN(c1ccsc1)C(=O)CO2`, -73.1%. For the molecule `CC(C)n1nc2c(cc1=O)CN(CCOc1ccc(C#N)cc1)CC2`, the cytotoxicity at 10 µM was determined as 14.9%.

Take `O=c1cccnn1CC1CN(c2ncc(F)cn2)Cc2nccn2C1` (stereo unspecified): the cytotoxicity at 10 µM stood at 4.65%. In the case of `CCC1CCCN(CC(=O)Nc2oc(C)c3c(C)n[nH]c(=O)c23)C1` (stereo unspecified) it was -3.66%; in that of `c1cnc(CC2CCN(c3cnccn3)CC2)cn1`, 4.44%; in that of `CN(Cc1cc2cc(F)ccc2[nH]1)C(=O)C1CC(=O)N(C(C)(C)C)C1` (stereo unspecified), 0.993%. `COCCOc1ccc(NC(=O)N(CC2CCOC2)C2CC2)cn1` (stereo unspecified): the cytotoxicity at 10 µM was -1.29%.

Take `Fc1cc(CN2CCOC3(CCOCC3)C2)ccc1OC(F)F`: the cytotoxicity at 10 µM is -11.9%. In the case of `Cc1c(C(=O)NCC(C)C)nnn1-c1cccc2c1CCN(C(C)C)C2` it was -12.3%; in that of `CNS(=O)(=O)c1cc(C)c2[nH]c(=O)cc(C)c2c1`, -7.76%.

For `O=S1(=O)CCC(n2nc(COc3ccccc3)nc2-c2cnccn2)C1` (stereo unspecified), the cytotoxicity at 10 µM is -4.64%. In the case of `Cc1csc2c(=O)n3c(nc12)CCN(C(=O)c1ccnn1C)CC3`, the cytotoxicity at 10 µM is -9.35%.

As to `CCN1CC(C)(C)CN(C(=O)CCc2ccccc2)CC1=O`, the cytotoxicity at 10 µM amounted to 0.305%. Regarding `COc1c(NC(=O)N(C)CCOc2ccccc2)c(C)nn1C`, the cytotoxicity at 10 µM was 19.2%.

Take `Cc1cc(C(=O)N2CCCC2c2nnc3n2CCCCC3)on1` (stereo unspecified): the cytotoxicity at 10 µM came out at 1.68%.

Consider `CC(=O)N1CCC(NCc2cccnc2N(C)Cc2ccccc2)CC1`, for which the cytotoxicity at 10 µM was -14.1%.
